FXIIa inh: factor XIIa (human) inhibition; P00748; purified FXIIa, Boc-QGR-AMC fluorogenic substrate, 2 h; inhibition, % at 5 µM; actives 0.3% (n = 220,000); AID 800; in the data active means inhibition above about 40%
KLK5 inh: blocks human kallikrein 5 protease activity. actives 0.59% (n = 210,000). recombinant hK5, fluorogenic AMC substrate cleavage. AID 873. Q9Y337. inhibition, % at 5 µM;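 active means inhibition of 40% or more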
Target sequence (Q9Y337 67-293 limits assumed): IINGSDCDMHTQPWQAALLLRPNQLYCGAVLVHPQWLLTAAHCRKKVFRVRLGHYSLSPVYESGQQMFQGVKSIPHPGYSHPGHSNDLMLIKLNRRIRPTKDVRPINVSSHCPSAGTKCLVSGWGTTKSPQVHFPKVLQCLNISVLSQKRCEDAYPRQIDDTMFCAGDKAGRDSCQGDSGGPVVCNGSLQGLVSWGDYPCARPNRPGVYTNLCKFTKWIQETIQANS
Lipid droplet: hepatic lipid droplet formation modulation; AML12 mouse hepatocytes, oleate lipid droplets, BODIPY imaging; inhibition, % at 6.5 µM; actives 0.4% (n = 240,000); AID 1656;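 active means lipid droplet intensity inhibited by at least 50%, with more than 500 cells counted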
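Material: mouse AML12 hepatocyte cell line, fixed after treatment; Timing: compound with oleate, overnight; Technique: high-content imaging of BODIPY-stained droplets and DAPI nuclei; Probe or stimulus: oleate, 100 µM final; Dosing: compound at 6.5 µM only.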
FXIa inh 1536: blocks human coagulation factor XIa protease activity. P03951. purified FXIa, Boc-Glu-Ala-Arg-AMC fluorogenic substrate. inhibition, % at 5 µM. actives 0.14% (n = 220,000). AID 798;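 active means inhibition of at least 40%; inactive means inhibition below 40%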;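 further: fluorescence of freed AMC excited at 355 nm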
Thrombin inh: inhibitors of human thrombin; inhibition, % at 5 µM; alpha-thrombin, Boc-VPR-AMC fluorogenic substrate cleavage; actives 0.26% (n = 220,000); P00734; AID 1046;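 active means inhibition at or above 40%; inactive means inhibition below 40%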
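System: Human alpha-thrombin protein | Medium: pH 7.5 Tris (50 mM) with NaCl 150 mM, Tween 20 0.05% | Times: Enzyme reaction carried out at room temperature | Detection: AMC fluorescence, 355/460 nm | Evaluation: Percent inhibition scaled between no-compound controls and no-enzyme blanks | Benchmarks: Enzyme without compound as high, wells lacking enzyme as low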
Biofilm kill mix: mixture kills Candida albicans biofilm cells. C. albicans biofilm persisters + clotrimazole, fluorescence viability; primary screen in compound mixtures of four per well. inhibition, % at 7.6 µM. actives 0.02% (n = 120,000). AID 1242;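 active means inhibition above 30.3% in the primary screen of four-compound pools, then above 30% when the compound was retested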;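 further: compounds exposed to preformed 24 h biofilms for 48 h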
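Test system: C. albicans biofilms. Buffer or medium: RPMI/MOPS medium, pH 7.0. Timing: 48 h compound exposure at 37 °C. Technique: Alamar Blue fluorescence. Evaluation: percent inhibition of biofilm viability.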
Hep lipid conf: confirmation of inhibitors of hepatic lipid droplet formation. actives 65% (n = 870). shares compounds with Lipid droplet. inhibition, % at 5.2 µM. AML12 mouse hepatocytes, BODIPY lipid droplet imaging; droplets induced with 100 µM oleic acid. AID 463183;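 active means inhibition of lipid droplet metric at least 50%, with more than 300 cells in each of four replicates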
AML12 cytotox: toxic to AML12 mouse hepatocytes in counter-screen. shares compounds with Lipid droplet. DAPI nuclear morphology cytotoxicity imaging; active compounds read high; cells fed 100 µM oleate overnight. z-score at 5 µM. actives 3% (n = 870). AID 463200; in the data active means z-score above about 6.3;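 further: compound exposure lasted overnight at 37 °C before fixation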
AML12 tox ATP: AML12 hepatocyte cytotoxicity, confirmed; shares compounds with Lipid droplet; AML12 mouse hepatocyte viability, ATP luminescence; cells loaded with 100 µM oleic acid; cytotoxicity, % at 50 µM; 530 tested, under 10 active; AID 463219;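 active means cytotoxicity above 50% in each of four replicates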;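 further: compound exposure lasted overnight at 37 °C before the ATP read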
Numbers stand for hits; - = inactive; . = no result shown; ! = a repeat was not active. Hits are enriched below; roughly 1.1% of the tested compounds scored in any of these assays.

SMILES | FXIIa inh | KLK5 inh | Lipid droplet | FXIa inh 1536 | Thrombin inh | Biofilm kill mix | Hep lipid conf | AML12 cytotox | AML12 tox ATP
OCC[C@@H]1C[C@H](O)[C@@H](O)[C@]2(Cc3ccccc3O2)O1 | . | . | 62.3 | . | . | . | - | - | .
CCN(CC)c1ccc(NC(=O)CN2CCN(S(=O)(=O)c3cc(Cl)ccc3OC)CC2)cc1 | - | - | 60 | - | - | . | 63 | - | -
COc1ccc2nc(N=Nc3ccc(O)c4ccccc34)sc2c1 | - | - | 70.6 | - | - | - | 104.7 | - | .
COc1ccc(C(=O)CCC(=O)Nc2ccc(N3CCCCC3)cc2)cc1OC | . | . | 92 | . | . | . | 108 | - | -
CCC(C)(C)n1nnnc1C(c1cc2cc3c(cc2[nH]c1=O)OCO3)N1CCCCC1 (stereo not drawn) | - | - | . | - | - | . | . | . | .
CC1CC(C)CN(C(=O)CSCC(=O)Nc2nc(-c3cccs3)cs2)C1 (stereo not drawn) | - | - | 56.5 | - | - | . | 108.5 | - | -
CCOc1ccc(-c2c(C)sc3nc[nH]c(=O)c23)cc1 | . | . | - | . | . | . | . | . | .
CCCN1C(=O)/C(=C\C=C2/Sc3ccccc3N2CC)SC1=S | - | - | - | - | - | - | . | . | .
CCOc1ccc(NC(=O)CN(C)c2ccc(S(=O)(=O)N(C(C)C)C(C)C)cn2)cc1OCC | - | - | 52.4 | - | - | . | 83.7 | - | -
O=C/C=C/c1c(-c2ccccc2)cc2oc3ccccc3cc1-2 | . | . | 70 | . | . | . | - | - | .
CCN(CC)S(=O)(=O)c1ccc2c(c1)c(=O)c(C(=O)NCCCN(C)c1ccccc1)cn2C | - | - | - | - | - | . | . | . | .
Cc1cccc(N2CCN(S(=O)(=O)c3c(C)nc4scc(C)n4c3=O)CC2)c1C | . | . | - | . | . | . | . | . | .
CCn1c(=O)n(CC)c2cc(N)ccc21 | - | - | 54.0 | - | - | - | - | - | .
COc1ccc(C(C)=O)cc1CSc1nnc(Nc2ccc(C)cc2C)s1 | - | - | 90 | - | - | - | - | - | .
COc1ccc(OC(=O)c2ccc(OC)c(S(=O)(=O)N3CCOCC3)c2)cc1 | . | . | - | . | . | . | . | . | .
COc1ccc(NS(=O)(=O)c2ccc(NC(=S)NCC3CCCO3)cc2)cc1 (stereo not drawn) | . | . | 84 | . | . | . | 100 | - | -
COc1ccccc1N1CCN(C(=O)Cn2ncc3c([nH]c4ccccc43)c2=O)CC1 | . | . | 52.4 | . | . | . | 70.8 | - | -
CCCN1C(=O)/C(=C\C=C2\N(CC)c3ccccc3C2(C)C)SC1=S | - | - | 111.2 | - | - | - | 114.7 | - | -
O=C(O)CCCC(=O)Nc1ccc(Br)cc1C(=O)O | - | - | 52 | - | - | . | - | - | .
CCCCCn1c(N)c(-c2nc3ccccc3s2)c2c([N+](=O)[O-])nn(CC)c(=O)c21 | - | - | 72 | - | - | . | 73 | - | -
CCCCn1c(N)c(-c2nc3ccccc3s2)c2c([N+](=O)[O-])nn(CC)c(=O)c21 | - | - | 69 | - | - | . | 78 | - | -
O=C(CSc1nc(O)cc(=O)[nH]1)N1c2ccccc2Sc2ccccc21 | - | - | 56 | - | - | - | - | - | .
CCOc1ccc(CCNC(=O)C(C)n2nc(C)n3c(cc4occc43)c2=O)cc1OCC (stereo not drawn) | - | - | 57.6 | - | - | . | 93.5 | - | -
CCN(CC)CCNC(=O)COc1ccc(Cl)cc1Cl | - | - | . | - | - | . | . | . | .
O=Nc1c(-c2c(O)[nH]c3cc(Br)ccc23)[nH]c2ccccc12 | . | . | 75 | . | . | . | 112 | - | 67
SMILES | FXIIa inh | KLK5 inh | Lipid droplet | FXIa inh 1536 | Thrombin inh | Biofilm kill mix | Hep lipid conf | AML12 cytotox | AML12 tox ATP
COc1ccc(C(CC(=O)c2ccccc2)CC(=O)c2ccccc2)cc1OC | - | - | - | - | - | - | . | . | .
CC(Sc1nc2c(c(=O)[nH]1)CCCC2)C(=O)Nc1ccccc1C#N (stereo not drawn) | . | . | - | . | . | . | . | . | .
CCCNC(=O)Cn1cccc1C(=O)c1ccccc1 | - | - | . | - | - | . | . | . | .
O=C(c1ccc(S(=O)(=O)Nc2cccc(C(F)(F)F)c2)cc1)N1CCOCC1 | . | . | 58 | . | . | . | 90 | - | -
COC(=O)c1c(C)nn(-c2ccccc2)c1N | - | - | - | - | - | - | . | . | .
CCOc1ccccc1CN1CCC(N2CCOCC2)CC1 | . | . | - | . | . | . | . | . | .
Cc1c(C(c2ccc(O)cc2)c2c(C)n(C)n(-c3ccccc3)c2=O)c(=O)n(-c2ccccc2)n1C | - | - | - | - | - | - | . | . | .
O=C(c1ccccc1)c1ccc2nc(-c3ccco3)c(-c3ccco3)nc2c1 | - | - | - | - | - | - | . | . | .
CCOc1ccc(CCNC(=O)COC(=O)c2ccccc2O)cc1OCC | - | - | - | - | - | - | . | . | .
O=C(c1cccs1)n1nc(-c2ccccc2)nc1NCc1ccc(F)cc1 | - | - | - | - | - | . | . | . | .
COC(=O)/C(=C/Nc1ccc(O)cc1)[N+](=O)[O-] | - | - | - | - | - | . | . | . | .
Cc1[nH]n(-c2cccc(Cl)c2)c(=O)c1C=NCC(C)C | - | - | - | - | - | - | . | . | .
O=C(CN1C(=O)c2cccc3cccc1c23)Nc1ccc2c(c1)OCO2 | - | - | . | - | - | . | . | . | .
CCOc1ccc(CCNC(=O)COC(=O)c2cccnc2OCC)cc1OCC | - | - | 98 | - | - | . | 105 | - | -
CCC(=O)N1c2ccccc2NC2=C(C(=O)CC(C)(C)C2)C1c1cccnc1 (stereo not drawn) | - | - | - | - | - | - | . | . | .
CCC(C)C(NC(=O)c1ccccc1NC(=O)c1ccc(OC)cc1)C(=O)NCc1ccco1 (stereo not drawn) | - | - | 70 | - | - | . | 100 | - | -
CCc1ccc(NC(=O)CCC(=O)N2CCSc3ccccc32)cc1 | . | . | - | . | . | . | . | . | .
Cc1cc(C)n2nc(C(=O)N/N=C/c3c4ccccc4cc4ccccc34)nc2n1 | - | - | 65.5 | - | - | - | 103.3 | - | -
Cc1cc(CN(C)C(=O)C2CCC(=O)N(CCc3cccc(F)c3)C2)on1 (stereo not drawn) | . | . | - | . | . | . | . | . | .
CCc1ccc(NC(=O)c2cc(S(=O)(=O)N3CCc4ccccc43)cn2C)cc1 | . | . | - | . | . | . | . | . | .
CCOc1ccc(CCNC(=O)CN2C(=O)NC(CCSC)C2=O)cc1OCC (stereo not drawn) | . | - | 85.1 | - | - | - | 99.6 | - | -
O=C(NCCc1ccccc1)c1ccc(Cl)cc1[N+](=O)[O-] | . | . | - | . | . | . | . | . | .
